“And” between values parts separate entries of the source, which are not always exact repeats. Identical values can stand only once.
Legend:
Plasmodium berghei [1] = experiment: Antimalarial activity against Plasmodium berghei K173 after peroral dose
Plasmodium berghei [2] = experiment: as above; remark: listed apart in the source
Monkey [3] = experiment: Mean time for 50% reduction in parasitaemia at a dose of 3.16 mg/kg/day after oral administration on Plasmodium knowlesi in rhesus monkeys (7-day treatment); format: functional, Cercopithecidae
Outline: (§1)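 Rhesus monkeys inoculated intravenously on D0 with 2 × 107 P. knowlesi. Compounds given orally once daily D0–D6 (7-day treatment) at 3.16 or 10.0 mg/kg/day, as stated per line. Parasitaemia followed to assess clearance rapidity; cure or recrudescence also recorded.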

Monkey [4] = experiment: Time of clearance after oral administration on Plasmodium knowlesi in rhesus monkeys (7-day treatment); format: functional, Cercopithecidae
Outline: as §1

Plasmodium berghei [5] = experiment: Antimalarial activity against Plasmodium berghei […] after subcutaneous dose; format: functional
Outline: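 Mice inoculated intraperitoneally on day 0 with 1.5 × 107 P. berghei K173 parasitized cells. Test agents dissolved or ground in water or peanut oil, given once daily D0–D3 at 0.625, 1.25, 2.5, 5 and 10 mg/kg, orally or subcutaneously. Blood smears taken D4, stained and examined by microscopy.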

Monkey [6] = experiment: Mean time for 90% reduction in parasitaemia at a dose of 3.16 mg/kg/day after oral administration on Plasmodium knowlesi in rhesus monkeys (7-day treatment); format: functional, Cercopithecidae
Outline: as §1

Monkey [7] = experiment: Percent parasitaemia before treatment at a dose of 10 mg/kg/day after oral administration on Plasmodium knowlesi in rhesus monkeyss (7-day treatment); format: functional, Cercopithecidae
Outline: as §1

Monkey [8] = experiment: Percent parasitaemia before treatment at a dose of 3.16 mg/kg/day after oral administration on Plasmodium knowlesi in rhesus monkeys (7-day treatment); format: functional, Cercopithecidae
Outline: as §1

Monkey [9] = experiment: Mean time for 50% reduction in parasitaemia at a dose of 10 mg/kg/day after oral administration on Plasmodium knowlesi in rhesus monkeys (7-day treatment); format: functional, Cercopithecidae
Outline: as §1

Monkey [10] = experiment: Mean time for 90% reduction in parasitaemia at a dose of 10 mg/kg/day after oral administration on Plasmodium knowlesi in rhesus monkeys (7-day treatment); format: functional, Cercopithecidae
Outline: as §1

Monkey [11] = experiment: Percent parasitaemia before treatment at a dose of 10 mg/kg/day after oral administration on Plasmodium knowlesi in rhesus monkeys (7-day treatment); format: functional, Cercopithecidae
Outline: as §1

SMILES | SD50 (Plasmodium berghei [1]) [mg/kg/day] | SD90 (Plasmodium berghei [2]) [mg/kg/day] | Reduction (Monkey [3]) [h] | Parasite_Clearance_time (Monkey [4]) | SD50 (Plasmodium berghei [5]) [mg/kg/day] | SD90 (Plasmodium berghei [5]) [mg/kg/day] | Reduction (Monkey [6]) [h] | Parasitemia (Monkey [7]) [%] | Parasitemia (Monkey [8]) [%] | Reduction (Monkey [9]) [h] | Reduction (Monkey [10]) [h] | Parasitemia (Monkey [11]) [%]
C[C@@H]1CCC2[C@@H](C)[C@@H](OCCN3CCOCC3)O[C@@H]3O[C@@]4(C)CCC1[C@@]23OO4.O=C(O)/C=C\C(=O)O (stereo partly specified) | 1.82 | 7.29 |  |  |  |  |  |  |  |  |  | 
C[C@@H]1CCC2[C@@H](C)[C@@H](OCCCN3CCOCC3)O[C@@H]3O[C@@]4(C)CCC1[C@@]23OO4.O=C(O)/C=C/C(=O)O (stereo partly specified) | 1.33 | 11.19 |  |  |  |  |  |  |  |  |  | 
CCN(CC)CCO[C@H]1O[C@@H]2O[C@@]3(C)CCC4[C@H](C)CCC([C@H]1C)[C@]42OO3.O=C(O)C(=O)O (stereo partly specified) |  |  | 4.5 | 52 h | 24.57 | 255.83 | 11.38 |  |  |  |  | 
C[C@@H]1CCC2[C@@H](C)[C@@H](OCCNCCO)O[C@@H]3O[C@@]4(C)CCC1[C@@]23OO4.O=C(O)/C=C\C(=O)O (stereo partly specified) | 1.74 | 5.08 | 4.5 | 52 h | 27.66 | 165.96 | 11.38 | 74 |  |  |  | 
C[C@@H]1CCC2[C@@H](C)[C@@H](OCCN3CCOCC3)O[C@@H]3O[C@@]4(C)CCC1[C@@]23OO4.O=C(O)C(=O)O (stereo partly specified) | 1.61 | 5.26 |  |  |  |  |  |  |  |  |  | 
C[C@@H]1CCC2[C@@H](C)[C@@H](OCCCN3CCOCC3)O[C@@H]3O[C@@]4(C)CCC1[C@@]23OO4.O=C(O)/C=C\C(=O)O (stereo partly specified) | 1.82 | 5.28 | 5.19 | 40 h | 5.57 | 302.49 | 11.8 |  |  |  |  | 
C[C@H]1C(OC(=O)CCC(=O)O)O[C@@H]2O[C@@]3(C)CCC4[C@H](C)CCC1[C@]42OO3 (stereo partly specified) | 6.33 | 23.39 | 7.84 | 50 h and 54 h |  |  | 13.3 |  | 42.7 | 8.21 | 13.74 | 35
C[C@@H]1CCC2[C@@H](C)[C@@H](OCCN(C)C)O[C@@H]3O[C@@]4(C)CCC1[C@@]23OO4.O=C(O)C(=O)O (stereo partly specified) | 1.61 | 4.71 | 5.29 | 44 h | 24.57 | 255.83 | 12.09 |  | 51.5 | 6.25 | 13.98 | 42.5

From ChEMBL document CHEMBL1133603, “Synthesis and antimalarial activity of artemisinin derivatives containing an amino group” (2000)
